What all share (type): functional, cell-based
The target of test [1] is T1, Melatonin receptor type 1A (Homo sapiens, UniProt P48039). In words: Agonist activity at MT1 receptor (unknown origin) expressed in HEK293 cells at 0.5 mM by Fluo-8 dye-based calcium assay relative to control. The procedure, abridged: (§1)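 HEK293 cells grown at 37 °C, 5% CO2 in DMEM with 10% FBS and G418 (400 μg/mL). Seeded at 4 × 10⁴/well on Matrigel-coated plates and grown 24 h. Loaded with Fluo-8 calcium dye for 1 h. Compounds were dissolved in DMSO and diluted in HBSS, then added automatically. Fluorescence was read at room temperature (ex 485 nm, em 525 nm, cut-off 515 nm). Agonistic rate was measured at 0.5 mM.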

For test [2], the target named is T2, Melatonin receptor type 1B (Homo sapiens) (UniProt P49286).
T2 sequence (whole entry): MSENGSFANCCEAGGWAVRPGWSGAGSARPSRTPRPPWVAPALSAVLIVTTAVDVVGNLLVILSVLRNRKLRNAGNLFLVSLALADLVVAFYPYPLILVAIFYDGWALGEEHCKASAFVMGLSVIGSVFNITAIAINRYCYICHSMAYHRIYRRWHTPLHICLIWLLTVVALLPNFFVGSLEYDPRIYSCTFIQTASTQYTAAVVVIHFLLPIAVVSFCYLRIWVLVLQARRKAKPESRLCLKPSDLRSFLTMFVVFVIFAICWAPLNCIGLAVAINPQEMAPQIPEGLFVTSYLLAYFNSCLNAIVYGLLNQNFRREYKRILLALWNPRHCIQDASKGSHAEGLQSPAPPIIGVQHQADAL
Kind of test: Agonist activity at MT2 receptor (unknown origin) expressed in HEK293 cells at 0.5 mM by Fluo-8 dye-based calcium assay relative to control. The procedure, abridged:
as §1

Test [3] deals with T1, Melatonin receptor type 1A. In words: Agonist activity at MT1 receptor (unknown origin) expressed in HEK293 cells by Fluo-8 dye-based calcium assay.
The target of test [4] is T3, Melatonin receptor type 1B (Homo sapiens, UniProt P49286).
T3 sequence (P49286 whole entry): T2 sequence (whole entry)
In words: Agonist activity at MT2 receptor (unknown origin) expressed in HEK293 cells by Fluo-8 dye-based calcium assay.

T1 sequence (P48039 whole entry): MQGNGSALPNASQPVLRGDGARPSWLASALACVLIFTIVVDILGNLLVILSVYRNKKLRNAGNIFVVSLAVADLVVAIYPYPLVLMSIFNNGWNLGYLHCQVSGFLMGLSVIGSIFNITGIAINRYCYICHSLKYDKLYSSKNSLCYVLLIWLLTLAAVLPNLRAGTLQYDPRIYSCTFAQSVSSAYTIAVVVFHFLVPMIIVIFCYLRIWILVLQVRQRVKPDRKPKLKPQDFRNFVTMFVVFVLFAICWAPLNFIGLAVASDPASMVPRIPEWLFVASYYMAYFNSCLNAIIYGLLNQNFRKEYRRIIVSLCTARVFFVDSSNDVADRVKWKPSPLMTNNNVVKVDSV

As to `CCOCc1cc(Cc2ccc(O)cc2)c(O)c(Cc2ccc(O)c(Cc3ccc(O)cc3)c2)c1`, the Activity in test [1] was -5.3%; in test [2], 29.5%.
The matching figures for `Oc1ccc(Sc2ccc(O)cc2)cc1`: 44.6% and 94.1%.
For `CCOCc1ccc(O)c(Cc2ccc(O)cc2)c1` the same measures were 3.3% and 38.3%.
Regarding `CC(=O)OC[C@H]1O[C@@H](Oc2ccc(Sc3ccc(O)cc3)cc2)[C@H](OC(C)=O)[C@@H](OC(C)=O)[C@@H]1OC(C)=O`, the Activity in test [1] was 0.3%; in test [2], 8.5%.
The matching figures for `Oc1ccc(Cc2ccc(O)c(Cc3ccc(O)cc3)c2)cc1`: 46.5% and 134%.
The matching figures for `Oc1ccc(Cc2ccc(O)c(Cc3ccccc3Cc3ccccc3)c2)cc1`: -2.3% and -6.7%.
For `CN(c1ccc(O)cc1)c1ccc(O)cc1` the same measures were -9.5% and 44.7%.
In the case of `CCOCc1ccc(O)c(Cc2ccc(O)c(Cc3ccc(O)cc3)c2)c1`, the Activity in test [1] was -5.7%; in test [2] it was -10.4%.
The matching figures for `CC(=O)OC[C@H]1O[C@@H](Oc2ccc(Sc3ccc(O[C@@H]4O[C@H](COC(C)=O)[C@@H](OC(C)=O)[C@H](OC(C)=O)[C@H]4OC(C)=O)cc3)cc2)[C@H](OC(C)=O)[C@@H](OC(C)=O)[C@@H]1OC(C)=O`: -0.4% and -3.6%.
For `CCOCc1ccc(O)c(Cc2ccc(O)c(COCC)c2)c1` the same measures were -11.2% and 5.3%.
The matching figures for `Oc1ccc(COc2ccc(Cc3ccc(O)cc3)cc2)cc1`: -5.6% and 15.3%.
For `Oc1ccc(Oc2ccc(O)cc2)cc1`, the Activity in test [1] turned out to be 45.9%; in test [2], 67.1%.
The matching figures for `Oc1ccc(COCc2ccc(O)c(Cc3ccc(O)cc3)c2)cc1`: 25.1% and 59.4%.
Take `OC[C@H]1O[C@@H](Oc2ccc(Sc3ccc(O)cc3)cc2)[C@H](O)[C@@H](O)[C@@H]1O`: the Activity is -2.3% in test [1] and -2.2% in test [2].
Regarding `Oc1ccc(Cc2ccc(O)cc2)cc1`, the Activity was 80.3% in test [1] and 103% in test [2]. The EC50 was found to be 237 µM in test [3] and 244 µM in test [4].
`CCOCc1cc(Cc2ccc(O)cc2)ccc1O`: the Activity was determined as 37% in test [1] and 117% in test [2].
For `Oc1ccc(Cc2cc(Oc3ccc(O)cc3)ccc2O)cc1` the same measures were 37.1% and 51.2%.
As to `Oc1ccc(Cc2cc(Sc3ccc(O)cc3)ccc2O)cc1`, the Activity in test [1] was 31.3%; in test [2], 48.4%.
For `Oc1ccc(Cc2ccc(O)c(Cc3ccccc3)c2)cc1` the same measures were -8.6% and -6.6%.

As usually defined, the EC50 is the concentration needed to bring the measured effect to its halfway point.

Values taken from ChEMBL document CHEMBL4387755 (Bioorg Med Chem, 2019).
